Source: PubChem (several laboratories)
The list is not random: actives were taken first. Their share in the collection is about 4.9%.
STAT3 inh: IL-6 driven STAT3 reporter inhibitors, primary screen, U3A cells, luciferase, luminescence, MLSCN library. IL-6 STAT3-luciferase reporter; host cell line lacks STAT1. inhibition, % at 5.5 µM. actives 0.89% (n = 190,000). AID 862, 2007;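 active = inhibition above the mean inhibition across all screened compounds plus 3 SD, cut at about 44% in these data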
NF-kB expr up: activators of NF-kB expression in neurons, primary screen, cell-based, HTS; human neuronal cells, NF-kB reporter expression; hits give high values; actives 1.6% (n = 190,000); AID 1239, 2008; fold change at 12.5 µM; in the data active = fold change above about 3.3
STAT1 activator: STAT1 signaling activators, primary screen, cell-based, HTS, luciferase reporter | NIH 3T3 STAT1-luciferase reporter, IFN-gamma, luminescence; 100% = IFN-gamma alone, no compound | activation (% of control), % at 5.5 µM | actives 2.6% (n = 200,000) | AID 932, 2007;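 active = activation above the screen-wide mean activation plus 3 SD, cut at about 130% in these data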
STAT3 activator: IL-6 driven STAT3 reporter potentiators, primary screen, U3A cells, luciferase, luminescence, MLSCN library; activation (% of control), % at 5.6 µM; AID 871, 2007; actives 0.91% (n = 190,000); IL-6 STAT3-luciferase reporter; 100% = signal with IL-6 EC80 alone;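 active = activation above the screen-wide mean of compound activation plus 3 SD, cut at about 130% in these data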
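Test system: STAT3-luciferase reporter U3A cells; Detection: reporter luminescence signal; Times: 1 h compound pre-exposure, 6 h IL-6 stimulation, 37 °C; Benchmarks: IL-6-only high control; Also added: IL-6 stimulus at 33 ng/mL final.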
APP 5'UTR act: activators of APP 5'UTR luciferase reporter, primary screen, SH-SY5Y cells; actives 1% (n = 190,000); AID 1276, 2008; activation, % at 2 µM; SH-SY5Y APP 5'UTR luciferase reporter, luminescence; zero percent = DMSO vehicle wells;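 active = activation above a set limit, based on mean plus 3 SD of controls, cut at about 140% in these data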
STAT1 blocker: STAT1 signaling inhibitors, primary screen, cell-based, HTS, luciferase reporter | actives 0.35% (n = 200,000) | inhibition, % at 5.5 µM | AID 920, 2007 | NIH 3T3 STAT1-luciferase reporter, IFN-gamma, luminescence;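 active = inhibition above a set limit, the mean inhibition across all tested compounds plus 3 SD, cut at about 34% in these data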
Numbers stand for hits; 0 = inactive; - = no result given.

SMILES | STAT3 inh | NF-kB expr up | STAT1 activator | STAT3 activator | APP 5'UTR act | STAT1 blocker
CCc1ccc(C(=O)/C=C/c2cnn(C)c2C)s1 | 0 | 11 | 129 | 0 | 174 | 0
CC1CCc2nc(NC(=O)Cc3cccs3)sc2C1 (configuration not stated) | 0 | 4.34 | 143.0 | 0 | 0 | 0
CCCc1ccc(OC(=O)c2ccc(O)cc2Cl)cc1 | 0 | 4.27 | 0 | 0 | 218.1 | 0
CC(C)(c1ccccc1)c1ccc(OCCn2cnc3ccccc3c2=O)cc1 | 0 | 0 | 0 | 0 | 0 | 0
CCC(CC)c1nnc(NC(=O)C2COc3ccccc3O2)s1 (configuration not stated) | 0 | 0 | 137 | 0 | 0 | 0
N/C(=N\OC(=O)/C=C/c1ccccc1)c1cccnc1 | 0 | 0 | 0 | 0 | 0 | 0
CC(=O)Cn1nnc2sc(-c3ccccc3)cc2c1=O | 0 | 0 | 145.8 | 0 | 0 | 0
c1ccc(-c2cn3nc4c(nc3n2)CCCC4)cc1 | 87.3 | 0 | 0 | 0 | 148.5 | 52.7
c1cncc(-c2nnc(SCCSc3nnc(-c4cccnc4)o3)o2)c1 | 0 | - | 0 | 0 | 0 | 0
O=C(NC(Nc1nc2ccc([N+](=O)[O-])cc2s1)(C(F)(F)F)C(F)(F)F)c1cccnc1 | 71 | 0 | 0 | 0 | 0 | 46
O=C(NCc1ccco1)c1ccc2ccccc2c1 | 0 | 0 | 134 | 0 | 0 | 0
CN(CC(=O)NCc1ccccn1)S(=O)(=O)c1ccc2ccccc2c1 | 0 | 0 | 0 | 0 | 0 | 0
CCCC(=O)N1CCc2cc(-c3nc(N)sc3C)ccc21 | 0 | 0 | 137.1 | 0 | 0 | 0
O=C(CC(Nc1ccc(F)cc1)C(=O)O)c1ccccc1 (configuration not stated) | 54 | 5.7 | 148 | 0 | 0 | 0
Oc1c(N=Nc2ccccn2)ccc2ccccc12 | 0 | 3.6 | 0 | 0 | 0 | 0
CCC(=O)Nc1ccc(NC(=O)c2cccc(OC)c2)nc1 | 0 | 0 | 129 | 0 | 0 | 0
CC(C)(C)n1ncc2c(=O)n(CC(=O)OCc3ccccc3)cnc21 | 0 | 0 | 0 | 0 | 0 | 0
CCOc1ccc(N2Cc3ccccc3C2)cc1 | 0 | - | 141 | 0 | 0 | 0
CC1=NN(c2ccc([N+](=O)[O-])cc2)C(=O)/C1=C\N(C)C | 0 | 0 | 0 | 0 | 0 | 0
CS(=O)(=O)Nc1ccc(C(=O)Nc2ccc3c(c2)OCCO3)cc1 | 0 | 0 | 0 | 0 | 0 | 0
CC(=O)Nc1ccc(-c2nc3c(C)cccc3[nH]2)cc1 | 0 | 3.8 | 130 | 0 | 169 | 0
CCOc1ccc(/C=C/C(=O)CCC(=O)O)cc1 | 0 | - | 0 | 0 | 0 | 0
COc1ccc(Cn2c(SCC#N)nc3ccc(N4CCOCC4)cc3c2=O)cc1 | 0 | 0 | 136 | 0 | 0 | 0
CCOC(=O)c1c(C)nc(-c2ccccc2)nc1N | 0 | 3.97 | 148.1 | 151.7 | 0 | 0
Cc1cccc(Nc2nc(N3CCCC3)nc(N3CCCC3)n2)c1 | 0 | 0 | 0 | 0 | 0 | 0
SMILES | STAT3 inh | NF-kB expr up | STAT1 activator | STAT3 activator | APP 5'UTR act | STAT1 blocker
COc1ccc(NC(=O)c2ccc(-c3ccccc3Cl)o2)cc1 | 0 | 0 | 130 | 0 | 0 | 0
O=C1/C(=C/Nc2ccc3c(c2)OCO3)CCc2ccccc21 | 93.2 | 0 | 0 | 0 | 152.9 | 58.5
O=C(COc1ccc(Br)cc1)Nc1ccc(Cc2ccncc2)cc1 | 0 | 0 | 0 | 0 | 0 | 0
Cc1cc(/C=N/NC(=O)C(=O)NCc2ccccn2)c(C)n1-c1ccccc1 | 0 | 0 | 0 | 0 | 0 | 0
COC(=O)c1sccc1OCc1cccc(OC)c1 | 0 | 0 | 0 | 0 | 0 | 0
CSc1cc(C)c(OCC(=O)Nc2ccc(NC(C)=O)cc2)c(C)c1 | 0 | 0 | 0 | 0 | 0 | 0
COc1ccc(CCNC(=O)COc2ccc(N(C)S(=O)(=O)c3ccc(C)cc3)cc2)cc1OC | 0 | 0 | 0 | 0 | 0 | 0
O=[N+]([O-])c1ccccc1N/N=C/c1c[nH]c2ccccc12 | 0 | 4.2 | 151 | 203 | 173 | 0
COCCn1nnnc1C(c1cc2cc(C)ccc2[nH]c1=O)N1CCCCCC1 (configuration not stated) | 0 | 0 | 0 | 0 | 0 | 0
Cc1cc(C)n(C(CC(=O)O)C(=O)O)n1 (configuration not stated) | 0 | 0 | 0 | 0 | 139 | 0
Cc1cccn2cc(-c3ccc(S(=O)(=O)N4CCOCC4)cc3)nc12 | 0 | 0 | 0 | 0 | 0 | 0
O=C(Nc1ccc(Oc2ccccc2)cc1)C1CCCO1 (configuration not stated) | 0 | 0 | 132.4 | 0 | 0 | 0
C=CCn1c(SCc2nc3sc4c(c3c(=O)[nH]2)CCCC4)nc2ccccc2c1=O | 0 | 0 | 0 | 0 | 0 | 0
COCCn1c(C)cc(C2=NNC(=Nc3ccccc3)SC2)c1C | 0 | 0 | 143 | 0 | 155 | 0
COc1cc(S(=O)(=O)n2nnc3ccccc32)c(OC)cc1Cl | 0 | 0 | 0 | 0 | 0 | 35
Fc1cccc(F)c1-n1c(CN2CCCCC2)csc1=S | 0 | 0 | 0 | 0 | 0 | 0
COc1ccc(-c2csc(/C(C#N)=C(\O)CSc3nccn3C)n2)cc1OC | 0 | 0 | 0 | 0 | 0 | 0
Cn1/c(=N/NC(=O)c2ccccc2F)sc2ccccc21 | 0 | 0 | 149 | 0 | 0 | 0
CSc1ccc(Cl)c(C(=O)Nc2ccc(Cl)cn2)c1 | 0 | 0 | 0 | 0 | 0 | 0
O=C(COC(=O)C(Cc1ccccc1)NC(=O)c1ccc(Cl)cc1)c1ccc(Cl)cc1 (configuration not stated) | 0 | 0 | 0 | 0 | - | 0
O=C(O/N=C1/CCCc2occc21)c1ccc(F)cc1 | 0 | 0 | 0 | 0 | 0 | 0
Cc1ccccc1-n1nnnc1Sc1nnnn1-c1ccccc1 | 0 | 0 | 0 | 0 | 0 | 0
O=[N+]([O-])c1cccn2cc(-c3ccc(Br)cc3)nc12 | 0 | - | 140 | 0 | 0 | 0
CCc1cc2c(=O)n(-c3ccc(Br)cc3)cnc2s1 | 0 | 0 | 137 | 0 | 0 | 0
Cc1ccc(COc2ccc(Br)cc2/C=N/O)cc1 | 0 | 0 | 135.4 | 0 | 0 | 0
CCc1ccc2c(c1)C1(SC(NC(C)=O)=NN1C(C)=O)C(=O)N2CC (configuration not stated) | 0 | 0 | 0 | 0 | 0 | 0
C(=N\NC1=Nc2cccc3cccc1c23)/c1ccccn1 | 0 | 6.2 | 182 | 157 | 0 | 0
COc1cc(/C=N/NC(=O)c2nc3ccccn3c2C)cc(OC)c1O | 0 | 0 | 0 | 0 | 0 | 0
